Results: ChEMBL document CHEMBL1152518, “1,2,3-Selenadiazole thioacetanilides: synthesis and anti-HIV activity evaluation” (Bioorg Med Chem, 2009)

Tests used:
[1] = target: Human immunodeficiency virus type 1 reverse transcriptase (Human immunodeficiency virus 1, UniProt Q72547); experiment: Inhibition of wild type HIV1 reverse transcriptase
[2] = target: Human immunodeficiency virus type 1 reverse transcriptase (Human immunodeficiency virus 1, UniProt Q72547, K103N/Y181C); experiment: Inhibition of HIV1 reverse transcriptase K103N/Y181C mutant
[3] = tested on: Human immunodeficiency virus 1; experiment: Antiviral activity against HIV1 3B infected in human MT4 cells assessed as inhibition of virus-induced cytopathic effect after 5 days by MTT assay; format: functional, organism-based; details: Human immunodeficiency virus 1, 3B, MT4, 120 h
Outline: (§1)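 MT-4 cells, resuspended at 6 × 10⁵ cells/ml, infected with HIV-1 IIIB or HIV-2 ROD at 100–300 CCID₅₀. Test compound stocks were made at 10× final concentration. Read after 5 days as MTT reduction to formazan, absorbance at 540 and 690 nm. Median OD of three wells. EC₅₀ is the concentration giving 50% protection against virus-induced cytopathic effect.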

[4] = tested on: Human immunodeficiency virus 2; experiment: Antiviral activity against HIV2 ROD infected in human MT4 cells assessed as inhibition of virus-induced cytopathic effect after 5 days by MTT assay; format: functional, organism-based; details: Human immunodeficiency virus 2, ISOLATE ROD, MT4, 120 h; outline: as §1
[5] = Cytotoxicity against mock-infected human MT4 cells after 5 days by MTT assay; format: cell-based
Outline: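 Mock-infected MT-4 cells at 6 × 10⁵ cells/ml, with culture medium in place of virus, exposed to compound (stocks at 10× final concentration) for 5 days. Viability read by MTT, absorbance at 540 and 690 nm, median OD of three wells. CC₅₀ is the concentration reducing OD540 of the mock-infected control by 50%.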

[6] = Selectivity index, ratio of CC50 for mock-infected human MT4 cells to EC50 for HIV1 3B infected in human MT4 cells; format: toxicity, cell-based; details: mock-infected (CC50) and HIV-1 3B infected (EC50)
Outline: (§2)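 Selectivity index is CC₅₀/EC₅₀. Both values come from MTT assays run over 5 days in MT-4 cells, mock-infected or infected with HIV-1 IIIB or HIV-2 ROD at 100–300 CCID₅₀. Median OD of three wells.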

[7] = Selectivity index, ratio of CC50 for mock-infected human MT4 cells to EC50 for HIV2 ROD infected in human MT4 cells; format: toxicity, cell-based; details: read-out: Ratio CC50/EC50; outline: as §2

IC50 [1]	SMILES	EC50 [1]	EC50 [2]	EC50 [3]	EC50 [4]	CC50 at 120 h [5]	selectivity ratio [6]	selectivity ratio [7]
–	Cc1ccc(-n2c(C)nnc2SCC(=O)Nc2ccccc2)cc1	2.05 µM	–	–	–	–	–	–
–	Cc1ccc(NC(=O)CSc2nnc(C)n2-c2ccccc2)c(Br)c1	0.1 µM	1.3 µM	–	–	–	–	–
0.005 µM	Cc1cc(C)c(-n2nnnc2SCC(=O)Nc2ccccc2Cl)c(C)c1	–	–	–	–	–	–	–
–	Cc1cccc(C)c1NC(=O)CSc1[se]nnc1-c1ccc(Cl)c(Cl)c1	–	–	> 7 µM	> 7 µM	7 µM	< 1	< 1
–	O=C(CSc1[se]nnc1-c1ccc(Cl)c(Cl)c1)Nc1ccccn1	–	–	> 31.4 µM	> 31.4 µM	31.4 µM	< 1	< 1
–	O=C(CSc1[se]nnc1-c1ccc(Cl)c(Cl)c1)Nc1ccccc1F	–	–	> 26.9 µM	> 26.9 µM	26.9 µM	< 1	< 1
–	COC(=O)c1ccsc1NC(=O)CSc1[se]nnc1-c1ccc(Cl)c(Cl)c1	–	–	> 22 µM	> 22 µM	22 µM	< 1	< 1
–	O=C(CSc1[se]nnc1-c1ccc(Cl)c(Cl)c1)Nc1nccs1	–	–	> 8.68 µM	> 8.68 µM	8.68 µM	< 1	< 1
–	Cc1ccc(NC(=O)CSc2[se]nnc2-c2ccc(Cl)c(Cl)c2)c(Br)c1	–	–	≥ 8.71 µM	> 22.9 µM	22.9 µM	–	< 1
–	O=C(CSc1[se]nnc1-c1ccc(Cl)c(Cl)c1)Nc1ccccc1Cl	–	–	> 23.4 µM	> 23.4 µM	23.4 µM	< 1	< 1
–	Cc1ccc(NC(=O)CSc2[se]nnc2-c2ccc(Cl)c(Cl)c2)cc1	–	–	6.65 µM	> 13.3 µM	13.3 µM	2	< 1
–	O=C(CSc1[se]nnc1-c1ccc(Cl)c(Cl)c1)Nc1ccccc1	–	–	≥ 6.07 µM	> 19 µM	19 µM	63	< 1
–	Cc1cccc(NC(=O)CSc2[se]nnc2-c2ccc(Cl)c(Cl)c2)c1C	–	–	> 12.8 µM	> 12.8 µM	12.8 µM	< 1	< 1
–	O=C(CSc1[se]nnc1-c1ccc(Cl)c(Cl)c1)Nc1cccnc1Cl	–	–	> 24.8 µM	> 24.8 µM	24.8 µM	< 1	< 1
–	O=C(CSc1[se]nnc1-c1ccc(Cl)c(Cl)c1)Nc1ccc(Cl)cc1	–	–	5.59 µM	> 16.8 µM	16.8 µM	3	< 1
–	Cc1ccccc1NC(=O)CSc1[se]nnc1-c1ccc(Cl)c(Cl)c1	–	–	5.56 µM	> 22.3 µM	22.3 µM	4	< 1
–	Cc1ccc2sc(NC(=O)CSc3[se]nnc3-c3ccc(Cl)c(Cl)c3)nc2c1	–	–	> 10.2 µM	> 10.2 µM	10.2 µM	< 1	< 1
–	Cc1ccc(NC(=O)CSc2[se]nnc2-c2ccc(Cl)c(Cl)c2)c([N+](=O)[O-])c1	–	–	5.42 µM	> 26.3 µM	26.3 µM	5	< 1
–	O=C(CSc1[se]nnc1-c1ccc(Cl)c(Cl)c1)Nc1ccccc1Br	–	–	> 23.6 µM	> 23.6 µM	23.6 µM	< 1	< 1
–	CC(=O)c1ccc(NC(=O)CSc2[se]nnc2-c2ccc(Cl)c(Cl)c2)c(Br)c1	–	–	2.45 µM	> 18.9 µM	18.9 µM	8	< 1
–	O=C(CSc1[se]nnc1-c1ccc(Cl)c(Cl)c1)Nc1ccccc1[N+](=O)[O-]	–	–	≥ 6.84 µM	> 26.6 µM	26.6 µM	–	< 1
